{"data": "Measured values gathered from unrelated publications", "note": "Lines come from different studies, so protocols differ."}
{"Structure (SMILES)": "COc1cccc2c1C(=O)c1c(O)c3c(c(O)c1C2=O)C[C@@](O)(C(=O)CO)C[C@@H]3O[C@H]1C[C@H](N)[C@H](O)[C@H](C)O1", "cell line": "NCI-H1299", "assay": "cell growth or viability, MTT", "conditions": "72 h", "IC50 [µM]": 0.77}
{"Structure (SMILES)": "CC(C)c1ccccc1[C@@H]1CCCN1C1CC2(CCN(c3ccc(C(=O)NS(=O)(=O)c4ccc(NC[C@H]5CC[C@](C)(O)CC5)c([N+](=O)[O-])c4)c(Oc4cnc5[nH]ccc5c4)c3)CC2)C1", "cell line": "HL-60", "assay": "cell growth or viability, ATP luminescence", "conditions": "48 h", "IC50 [µM]": 0.381}
{"Structure (SMILES)": "COc1cc(NC(=O)c2cccc(I)c2)ccc1S(N)(=O)=O", "cell line": "RAW264.7", "assay": "cell growth or viability, MTT", "conditions": "48 h", "IC50 [µM]": "> 100"}
{"Structure (SMILES)": "CC1(C)CCC(CN2CCN(c3ccc(C(=O)NS(=O)(=O)c4ccc(NCC5CCOCC5)c([N+](=O)[O-])c4)c(Oc4cnc5[nH]ccc5c4)c3)CC2)=C(c2ccc(Cl)cc2)C1", "cell line": "Maver1", "assay": "cell growth or viability, ATP luminescence", "conditions": "48 h", "IC50 [µM]": 0.0065}
{"Structure (SMILES)": "COc1cc2c3c(n(CCCn4ccnc4)c(=O)c2cc1OC)-c1nc2c(cc1C3=O)OCO2", "cell line": "HL-60", "assay": "cell growth or viability, MTS", "conditions": "72 h", "IC50 [µM]": "> 2"}
{"Structure (SMILES)": "COc1cc2c(NC3CCN(CCCC(=O)NCCCCCCCCCCCC(=O)N[C@H](C(=O)N4C[C@H](O)C[C@H]4C(=O)NCc4ccc(-c5scnc5C)cc4)C(C)(C)C)CC3)nc(N3CCC(F)(F)CC3)nc2cc1OCCCN1CCCC1", "cell line": "NCI-H1299", "assay": "cell growth or viability, CCK-8", "conditions": "8 days", "IC50 [µM]": 5}
{"Structure (SMILES)": "COc1cc(NC(=O)c2ccco2)ccc1S(N)(=O)=O", "cell line": "RAW264.7", "assay": "cell growth or viability, MTT", "conditions": "48 h", "IC50 [µM]": "> 100"}
{"Structure (SMILES)": "COc1cc2c3c(n(CCCNC(C)C)c(=O)c2cc1OC)-c1nc2c(cc1C3=O)OCO2", "cell line": "HL-60", "assay": "cell growth or viability, MTS", "conditions": "72 h", "IC50 [µM]": 0.328}
{"Structure (SMILES)": "CC#CCOc1ccc(/C=C/c2cc(OC)cc(OC)c2-c2cnnn2C(=O)NC(C)C)cc1", "cell line": "RAW264.7", "assay": "NO release, inhibitor, Griess", "conditions": "24 h, LPS-stimulated", "IC50 [µM]": 5.5}
{"Structure (SMILES)": "CCOc1ccc(C(=O)Nc2ccc(S(N)(=O)=O)c(OC)c2)cc1", "cell line": "RAW264.7", "assay": "cell growth or viability, MTT", "conditions": "48 h", "IC50 [µM]": "> 100"}
{"Structure (SMILES)": "CCCOc1ccc(/C=C/c2cc(OC)cc(OC)c2-c2cnnn2C(=O)NCCc2ccccc2)cc1", "cell line": "RAW264.7", "assay": "NO release, inhibitor, Griess", "conditions": "24 h, LPS-stimulated", "IC50 [µM]": 10.6}
{"Structure (SMILES)": "COc1cc(NC(=O)c2cccc(C)c2)ccc1S(N)(=O)=O", "cell line": "RAW264.7", "assay": "cell growth or viability, MTT", "conditions": "48 h", "IC50 [µM]": "> 100"}
{"Structure (SMILES)": "COc1ccc(NC(=O)C2=C(C)NC(C)=C(C(=O)Nc3ccc(OC)cc3OC)C2c2ccc(O)cc2)c(OC)c1", "cell line": "Vero", "assay": "cell growth or viability, MTT", "IC50 [µM]": 70.3}
{"Structure (SMILES)": "CC#CCOc1ccc(/C=C/c2cc(OC)cc(OC)c2-c2cnnn2C(=O)NCCc2ccccc2)cc1", "cell line": "RAW264.7", "assay": "NO release, inhibitor, Griess", "conditions": "24 h, LPS-stimulated", "IC50 [µM]": 6.1}
{"Structure (SMILES)": "COc1cc(NC(=O)C2=C(C)NC(C)=C(C(=O)Nc3cc(OC)c(Cl)cc3OC)C2c2ccc(O)cc2)c(OC)cc1Cl", "cell line": "Vero", "assay": "cell growth or viability, MTT", "IC50 [µM]": 51.8}
{"Structure (SMILES)": "C#CCOc1ccc(/C=C/c2cc(OC)cc(OC)c2-c2cnnn2C(=O)NCCC)cc1", "cell line": "RAW264.7", "assay": "NO release, inhibitor, Griess", "conditions": "24 h, LPS-stimulated", "IC50 [µM]": 0.7}
{"Structure (SMILES)": "C=C(F)C(=O)N1CCN(c2nc(OC[C@@H]3CCCN3C)nc3c2CCN(c2cccc4cccc(Cl)c24)C3)C[C@@H]1CC#N", "cell line": "OV56", "assay": "cell growth or viability, ATP luminescence", "conditions": "3D culture", "IC50 [µM]": "> 1"}
